Experimental findings from ChEMBL document CHEMBL4732197, “Identification of novel potent HIV-1 inhibitors by exploiting the tolerant regions of the NNRTIs binding pocket” (Eur J Med Chem, 2021) are described below.

Data set [1] concerns Human immunodeficiency virus 1. In words: Antiviral activity against HIV-1 3B infected in human MT4 cells assessed as reduction in virus-induced cytopathic effect incubated for 5 days by MTT assay. Conditions: Human immunodeficiency virus 1, 3B, MT4, 120 h. It counts as functional, organism-based. Summed up: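 MT-4 cells resuspended at 6 × 10^5 cells/mL were infected with HIV-1 stock at 100–300 CCID50. Compounds were tested in serial 5-fold dilutions in triplicate wells. Viability was read by MTT after 5 days at 540 and 690 nm, using the median of three wells.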
Background: Damage to the host cells serves as the signal in cytopathic effect assays.

The nature of data set [2]: Cytotoxicity against human MT4 cells assessed as reduction in cell viability incubated for 5 days by MTT assay. The settings on record: time 5 day. It counts as cell-based. In short, it runs like this: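 Mock-infected MT-4 cells at 6 × 10^5 cells/mL were given serial 5-fold compound dilutions in triplicate wells alongside the infected series. After 5 days viability was read by MTT at 540 and 690 nm, using the median of three wells.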
For orientation: Tetrazolium assays rely on reduction of a dye to a coloured formazan, in cell work by metabolically active cells.

Data set [3] in a line: Selectivity index, ratio of CC50 for human MT4 cells to EC50 for antiviral activity against HIV IIIB. It counts as toxicity. Conditions: read-out: Ratio CC50/EC50. In short, it runs like this:
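SI is computed as CC50/EC50. […] Both used serial 5-fold dilutions in triplicate and were read by MTT after 5 days, taking the median absorbance of three wells.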

A short description of data set [4]: Inhibition of reverse transcriptase RES056 mutant in HIV-1 infected in human MT4 cells assessed as reduction in virus-induced cytopathic effect incubated for 5 days by MTT assay. It counts as cell-based. The settings on record: Human immunodeficiency virus 1, MT4, 120 h. Summed up: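 MT-4 cells were spun down, resuspended at 6 × 10^5 cells/mL and infected with 100–300 CCID50 of mutant HIV-1 (RES056 = K103N + Y181C). Serial 5-fold compound dilutions were tested in triplicate wells alongside mock-infected wells. After 5 days, viability was read by MTT at 540 and 690 nm using the median of three wells.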

Data set [5] has as its target Human immunodeficiency virus type 1 reverse transcriptase (Human immunodeficiency virus 1, UniProt Q72547). In words: Inhibition of HIV-1 reverse transcriptase assessed as inhibition of biotin-dUTP incorporation into wild type RT measured after 1 hr by ELISA. (In general: An ELISA detects its analyte on a solid surface through an enzyme-linked reagent.)
A short description of data set [6]: Solubility in water at pH 7 at 0.1 to 10 mg.
Data set [7] in a line: physchem. Conditions: water, pH 2.
Data set [8] can be described thus: physchem. Conditions: water, pH 7.4.
The test system of data set [9] is reverse transcriptase Y181C mutant (HIV-1). In words: Inhibition of reverse transcriptase Y181C mutant in HIV-1 infected in human MT4 cells assessed as reduction in virus-induced cytopathic effect incubated for 5 days by MTT assay. The settings on record: Human immunodeficiency virus 1, MT4, 120 h.

Each structure is given as a SMILES string. ≈ marks a conversion by molar mass, not a printed value. Where only a bound is given, the exact number is not on record here.

In the case of `Cc1cc(/C=C/C#N)cc(C)c1Oc1nc(Nc2ccc(CN3CCN(S(N)(=O)=O)CC3)cc2)nc2ccsc12`, the EC50 in data set [1] worked out at 7 nM; in data set [4], 1910 nM; in data set [9], 154 nM. Also, the CC50 at 120 h in [2] stood at 145000 nM. In addition, the selectivity ratio in data set [3] came to 19000. Also, the half-inhibitory concentration (IC50) in [5] was determined as 961 nM. Besides, the values for the solubility (in data set [6]; in the data set “physchem [7]”; in the data set “physchem [8]”) were 49.7 µg/mL (≈ 86.3 µM), 73.1 µg/mL (≈ 127 µM) and 39.5 µg/mL (≈ 68.6 µM), respectively.

For `Cc1cc(/C=C/C#N)cc(C)c1Oc1nc(Nc2ccc(N3CCN(S(C)(=O)=O)CC3)cc2)nc2ccsc12`, the EC50 was 27 nM in data set [1], more than 11500 nM in data set [4] and 4530 nM in [9]. For the same compound, the CC50 at 120 h in data set [2] was 11500 nM. The selectivity ratio in data set [3] worked out at 428. In addition, in data set [5], the IC50 turned out to be 211 nM.

With `Cc1cc(/C=C/C#N)cc(C)c1Oc1nc(Nc2ccc(CN3CCN(S(N)(=O)=O)CC3)cc2)nc2sccc12`, the results for the EC50 in data set [1], in data set [4] and in [9] were 8 nM, 1380 nM and 45 nM, respectively. In addition, in data set [2], the cytotoxic concentration (CC50) at 120 h was more than 218000 nM. For the same compound, in [3], the selectivity ratio is more than 26900. The IC50 in data set [5] came to 299 nM. The solubility is 49.3 µg/mL (≈ 85.6 µM) in data set [6], 64.9 µg/mL (≈ 113 µM) in the data set “physchem [7]” and 38.9 µg/mL (≈ 67.6 µM) in the data set “physchem [8]”.

On to `Cc1cc(/C=C/C#N)cc(C)c1Oc1nc(Nc2ccc(N3CCCC(N)C3)cc2)nc2sccc12` (stereo not given), for which, in data set [1], the EC50 stood at 461 nM. Further, the CC50 at 120 h in data set [2] amounted to 4610 nM. In addition, the selectivity ratio in data set [3] was 10. Moreover, in data set [5], the IC50 is 956 nM.

Regarding `Cc1cc(/C=C/C#N)cc(C)c1Oc1nc(Nc2ccc(N3CCN(S(N)(=O)=O)CC3)cc2)nc2ccsc12`, the values for the EC50 in data set [1], in data set [4] and in [9] were 27 nM, more than 223000 nM and 2250 nM, respectively. Also, in data set [2], the cytotoxic concentration (CC50) at 120 h is more than 223000 nM. For the same compound, in data set [3], the selectivity ratio is more than 8310. Further, the IC50 in [5] turned out to be 214 nM.

As for `Cc1cc(/C=C/C#N)cc(C)c1Oc1nc(Nc2ccc(N3CCCC(NS(C)(=O)=O)C3)cc2)nc2sccc12` (stereo not given), the EC50 in data set [1] was found to be 1430 nM; in data set [4], 16500 nM; in data set [9], 14000 nM. In addition, the 50% cytotoxic concentration (CC50) at 120 h in [2] was 112000 nM. Moreover, the selectivity ratio in data set [3] turned out to be 78. In addition, the IC50 in [5] worked out at 1020 nM.

Consider `Cc1cc(/C=C/C#N)cc(C)c1Oc1nc(Nc2ccc(N3CCN(S(C)(=O)=O)CC3)cc2)nc2sccc12`, for which the EC50 in [1] was found to be 172 nM; in data set [4] it was 175000 nM; in data set [9], 42700 nM. Moreover, the CC50 at 120 h in data set [2] is more than 222000 nM. For the same compound, the selectivity ratio in [3] is more than 1300. The IC50 in [5] stood at 239 nM.

`Cc1cc(/C=C/C#N)cc(C)c1Oc1nc(Nc2ccc(N3CCCC(NS(N)(=O)=O)C3)cc2)nc2ccsc12` (stereo not given): the EC50 in data set [1] was 59 nM; in [4], more than 218000 nM; in data set [9] it was 3640 nM. Besides, the CC50 at 120 h in data set [2] is more than 218000 nM. Moreover, in [3], the selectivity ratio is more than 3630. Moreover, the half-maximal inhibitory concentration (IC50) in [5] amounted to 2410 nM.

Turning to `Cc1cc(/C=C/C#N)cc(C)c1Oc1nc(Nc2ccc(CN3CCN(S(C)(=O)=O)CC3)cc2)nc2ccsc12`, the EC50 in [1] is 391 nM; in data set [4], more than 20700 nM; in data set [9] it was 5640 nM. Further, the CC50 at 120 h in [2] stood at 20700 nM. In addition, the selectivity ratio in data set [3] turned out to be 53. Also, in [5], the IC50 was found to be 139 nM.

Consider `Cc1cc(/C=C/C#N)cc(C)c1Oc1nc(Nc2ccc(CN3CCNCC3)cc2)nc2ccsc12`, for which the EC50 in data set [1] was 216 nM. In addition, the CC50 at 120 h in [2] worked out at 3970 nM. In addition, the selectivity ratio in data set [3] stood at 18. In addition, the IC50 in data set [5] is 707 nM.

As for `Cc1cc(/C=C/C#N)cc(C)c1Oc1nc(Nc2ccc(CN3CCNCC3)cc2)nc2sccc12`, the EC50 in data set [1] was 42 nM. Besides, the cytotoxic concentration (CC50) at 120 h in data set [2] is 4030 nM. Also, the selectivity ratio in data set [3] worked out at 94. In data set [5], the IC50 turned out to be 151 nM.

Consider `Cc1cc(/C=C/C#N)cc(C)c1Oc1nc(Nc2ccc(N3CCNCC3)cc2)nc2sccc12`, for which the EC50 in data set [1] was found to be 584 nM. In data set [2], the CC50 at 120 h worked out at 4740 nM. Besides, the selectivity ratio in [3] amounted to 8. Moreover, the IC50 in data set [5] is 849 nM.

On to `Cc1cc(/C=C/C#N)cc(C)c1Oc1nc(Nc2ccc(N3CCN(S(N)(=O)=O)CC3)cc2)nc2sccc12`, for which the figures for the EC50 in [1], in data set [4] and in [9] were 28 nM, 196000 nM and 1360 nM, respectively. Moreover, the CC50 at 120 h in data set [2] is more than 223000 nM. The selectivity ratio in data set [3] is more than 7790. The IC50 in data set [5] stood at 713 nM.

`Cc1cc(/C=C/C#N)cc(C)c1Oc1nc(Nc2ccc(CN3CCN(S(C)(=O)=O)CC3)cc2)nc2sccc12`: the EC50 in data set [1] turned out to be 36 nM; in [4] it was 18800 nM; in data set [9], 1270 nM. In [2], the CC50 at 120 h stood at 131000 nM. Also, in data set [3], the selectivity ratio was determined as 3560. Besides, in [5], the half-inhibitory concentration (IC50) amounted to 103 nM.

Consider `Cc1cc(/C=C/C#N)cc(C)c1Oc1nc(Nc2ccc(N3CCCC(NS(N)(=O)=O)C3)cc2)nc2sccc12` (stereo not given), for which the figures for the EC50 in data set [1], in [4] and in data set [9] were 126 nM, more than 218000 nM and 7530 nM, respectively. In data set [2], the CC50 at 120 h was more than 218000 nM. Besides, the selectivity ratio in data set [3] was more than 1730. Further, the IC50 in data set [5] came to 4790 nM.

As to `Cc1cc(/C=C/C#N)cc(C)c1Oc1nc(Nc2ccc(N3CCNCC3)cc2)nc2ccsc12`, the EC50 in [1] came to 387 nM. In data set [2], the CC50 at 120 h was determined as 5730 nM. The selectivity ratio in data set [3] amounted to 15. Also, the 50% inhibitory concentration (IC50) in data set [5] came out at 945 nM.

In the case of `Cc1cc(/C=C/C#N)cc(C)c1Oc1nc(Nc2ccc(N3CCCC(NS(C)(=O)=O)C3)cc2)nc2ccsc12` (stereo not given), the concentration giving a half-maximal response (EC50) in data set [1] was 450 nM; in data set [4] it was more than 217000 nM; in data set [9] it was 43400 nM. For the same compound, the CC50 at 120 h in [2] is more than 217000 nM. Further, the selectivity ratio in data set [3] is more than 434. Besides, the IC50 in data set [5] was 775 nM.

As for `Cc1cc(/C=C/C#N)cc(C)c1Oc1nc(Nc2ccc(N3CCCC(N)C3)cc2)nc2ccsc12` (stereo not given), the EC50 in [1] is 815 nM. For the same compound, the CC50 at 120 h in data set [2] came to 3820 nM. The selectivity ratio in data set [3] was determined as 5. For the same compound, the IC50 in [5] came to 1580 nM.

Take `O=C1Nc2ccc(Cl)cc2[C@@](C#CC2CC2)(C(F)(F)F)O1` [EFAVIRENZ]: the 50% effective concentration (EC50) in data set [1] worked out at 28 nM; in data set [4], 335 nM; in data set [9] it was 5 nM. The CC50 at 120 h in [2] was more than 6340 nM.

For `Cc1cc(C#N)cc(C)c1Oc1nc(Nc2ccc(C#N)cc2)nc(N)c1Br` [ETRAVIRINE], in [2], the CC50 at 120 h was more than 4590 nM. The values for the EC50 in data set [4] and in [9] were 60 nM and 15 nM, respectively. Moreover, the solubility (in [6]; in the data set “physchem [8]”) was less than 1 µg/mL in each case.

`Cc1ccnc2c1NC(=O)c1cccnc1N2C1CC1` [NEVIRAPINE]: the figures for the EC50 in [1], in data set [4] and in [9] were 150 nM, more than 15000 nM and 5050 nM, respectively. Besides, the 50% cytotoxic concentration (CC50) at 120 h in data set [2] is more than 15000 nM.

The EC50 is the concentration giving half of the maximal effect. By CC50 is commonly meant the concentration at which the toxic effect on the cells reaches its halfway point. The term IC50 denotes the concentration that gives 50% inhibition. A word on the solubility: it is the dissolved amount per volume that the medium holds.
